Test [1] addresses T1, Son of sevenless homolog 1 (Homo sapiens) (UniProt Q07889).
T1 sequence (whole entry): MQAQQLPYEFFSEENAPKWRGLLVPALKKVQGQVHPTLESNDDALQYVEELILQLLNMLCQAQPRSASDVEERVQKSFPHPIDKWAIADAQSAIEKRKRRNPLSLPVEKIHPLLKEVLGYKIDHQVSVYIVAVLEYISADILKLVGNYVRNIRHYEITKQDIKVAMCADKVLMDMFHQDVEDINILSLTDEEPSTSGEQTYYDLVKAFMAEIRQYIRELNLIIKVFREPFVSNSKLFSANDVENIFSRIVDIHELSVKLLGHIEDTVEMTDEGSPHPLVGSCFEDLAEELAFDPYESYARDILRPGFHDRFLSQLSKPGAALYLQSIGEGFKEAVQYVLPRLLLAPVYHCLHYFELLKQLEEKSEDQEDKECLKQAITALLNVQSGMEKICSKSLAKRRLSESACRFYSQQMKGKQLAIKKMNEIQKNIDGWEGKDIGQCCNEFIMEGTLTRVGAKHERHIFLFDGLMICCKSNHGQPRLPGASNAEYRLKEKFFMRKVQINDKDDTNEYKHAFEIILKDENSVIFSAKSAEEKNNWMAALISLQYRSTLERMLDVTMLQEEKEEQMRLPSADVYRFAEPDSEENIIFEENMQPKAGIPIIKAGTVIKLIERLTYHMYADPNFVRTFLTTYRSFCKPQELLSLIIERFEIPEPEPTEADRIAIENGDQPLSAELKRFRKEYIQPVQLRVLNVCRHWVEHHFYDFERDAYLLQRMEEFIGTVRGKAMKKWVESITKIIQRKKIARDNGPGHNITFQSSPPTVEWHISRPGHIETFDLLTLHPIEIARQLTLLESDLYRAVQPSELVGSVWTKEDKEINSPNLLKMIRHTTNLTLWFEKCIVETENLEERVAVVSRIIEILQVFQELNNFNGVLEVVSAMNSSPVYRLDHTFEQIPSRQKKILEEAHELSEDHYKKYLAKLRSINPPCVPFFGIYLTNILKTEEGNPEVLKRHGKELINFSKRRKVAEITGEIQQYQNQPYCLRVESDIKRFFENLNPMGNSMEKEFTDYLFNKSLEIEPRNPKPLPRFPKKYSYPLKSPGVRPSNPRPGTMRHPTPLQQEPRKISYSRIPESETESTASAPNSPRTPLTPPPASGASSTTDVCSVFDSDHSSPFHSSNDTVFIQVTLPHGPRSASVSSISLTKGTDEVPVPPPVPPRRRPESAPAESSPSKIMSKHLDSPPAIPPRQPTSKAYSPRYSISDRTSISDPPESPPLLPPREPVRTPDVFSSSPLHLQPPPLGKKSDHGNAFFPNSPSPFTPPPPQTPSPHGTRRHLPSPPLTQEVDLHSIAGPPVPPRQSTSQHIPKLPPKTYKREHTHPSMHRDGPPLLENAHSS
As to the kind of experiment: Activation of SOS1 in human HeLa cells assessed as effect on ERK1/2 phosphorylation at T202/Y204 residue by measuring […] at 25 uM after 30 mins by Western blot analysis relative to control. It is filed as cell-based. A digest of the protocol: (§1)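 HeLa cells treated for 30 min with compound at concentrations up to 100 μM. RAS-GTP and ERK1/2 phosphorylated at T202/Y204 were detected by blotting and quantified. EGF (50 ng/mL, 5 min) served as the positive control for pathway activation.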

Test [2] addresses T1, Son of sevenless homolog 1 (Homo sapiens). As to the kind of experiment: Activation of SOS1 in human HeLa cells assessed as effect on ERK1/2 phosphorylation at T202/Y204 residue by measuring […] at 100 uM after 30 mins by Western blot analysis relative to control. (Immunoblotting shows a protein as a band on a membrane.)
For test [3] the target is unchanged. The test is described as follows: Activation of SOS1 in human HeLa cells assessed as effect on RAS-GTP levels by measuring […] at 12.5 uM after 30 mins by active RAS pull-down assay relative to control. It is filed as cell-based. The method in brief:
as §1

Test [4] has the same target. The test is described as follows: Activation of SOS1 in human HeLa cells assessed as effect on RAS-GTP levels by measuring […] at 100 uM after 30 mins by active RAS pull-down assay relative to control. It is filed as cell-based. The method in brief:
as §1

The target is the same in test [5]. As to the kind of experiment: Activation of SOS1 in human HeLa cells assessed as effect on ERK1/2 phosphorylation at T202/Y204 residue by measuring […] at 6.3 uM after 30 mins by Western blot analysis relative to control. It is filed as cell-based. The method in brief:
as §1

The target is the same in test [6]. The test is described as follows: Activation of SOS1 in human HeLa cells assessed as effect on ERK1/2 phosphorylation at T202/Y204 residue by measuring […] at 50 uM after 30 mins by Western blot analysis relative to control. It is filed as cell-based. The method in brief:
as §1

Test [7] has the same target. The test is described as follows: Activation of SOS1 in human HeLa cells assessed as effect on ERK1/2 phosphorylation at T202/Y204 residue by measuring […] at 12.5 uM after 30 mins by Western blot analysis relative to control. It is filed as cell-based. A digest of the protocol: as §1
For test [8] the target is unchanged. The test is described as follows: Activation of SOS1 in human HeLa cells assessed as effect on RAS-GTP levels by measuring […] at 50 uM after 30 mins by active RAS pull-down assay relative to control. It is filed as cell-based. The method in brief: as §1
Test [9] has the same target. As to the kind of experiment: Activation of SOS1 in human HeLa cells assessed as effect on RAS-GTP levels by measuring […] at 6.3 uM after 30 mins by active RAS pull-down assay relative to control. It is filed as cell-based. A digest of the protocol:
as §1

Test [10] shares this target. The test is described as follows: Activation of SOS1 in human HeLa cells assessed as effect on RAS-GTP levels by measuring […] at 3.1 uM after 30 mins by active RAS pull-down assay relative to control. It is filed as cell-based. The method in brief:
as §1

For test [11] the target is unchanged. As to the kind of experiment: Activation of SOS1 in human HeLa cells assessed as effect on RAS-GTP levels by measuring […] at 25 uM after 30 mins by active RAS pull-down assay relative to control. It is filed as cell-based. The method in brief:
as §1

Test [12] shares this target. The test is described as follows: Activation of SOS1 in human HeLa cells assessed as effect on ERK1/2 phosphorylation at T202/Y204 residue by measuring […] at 3.1 uM after 30 mins by Western blot analysis relative to control. It is filed as cell-based. The method in brief:
as §1

Test [13] has the same target. The test is described as follows: Biphasic activity at SOS1 in human HeLa cells assessed as reduction in ERK1/2 T202/Y204 phosphorylation at 100 uM measured after 30 mins by Western blot analysis. It is filed as cell-based. A digest of the protocol: as §1
In test [14] the target is Mitogen-activated protein kinase 3 (Homo sapiens) (UniProt P27361). As to the kind of experiment: Inhibition of human ERK1 using myelin basic protein as substrate measured in presence of [gamma33P]ATP.
Test [15] addresses Mitogen-activated protein kinase 1 (Homo sapiens) (UniProt P28482). As to the kind of experiment: Inhibition of human ERK2 using myelin basic protein as substrate measured in presence of [gamma33P]ATP.

Structures are written as SMILES. Activity calls are given as the source filed them. No cut-off for these calls is given here.

Mitogen-activated protein kinase 3 (Homo sapiens), sequence (P27361 whole entry): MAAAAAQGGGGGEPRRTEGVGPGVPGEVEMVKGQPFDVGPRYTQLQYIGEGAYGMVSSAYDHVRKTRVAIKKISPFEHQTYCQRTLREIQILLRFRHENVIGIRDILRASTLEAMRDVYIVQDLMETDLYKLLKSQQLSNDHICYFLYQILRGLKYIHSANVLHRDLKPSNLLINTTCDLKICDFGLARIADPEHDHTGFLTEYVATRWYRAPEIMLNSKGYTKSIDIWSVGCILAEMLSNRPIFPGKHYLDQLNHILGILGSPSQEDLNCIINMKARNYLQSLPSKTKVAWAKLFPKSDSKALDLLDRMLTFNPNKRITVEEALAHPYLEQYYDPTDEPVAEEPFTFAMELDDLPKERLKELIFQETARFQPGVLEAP
Mitogen-activated protein kinase 1 (Homo sapiens), sequence (P28482 whole entry): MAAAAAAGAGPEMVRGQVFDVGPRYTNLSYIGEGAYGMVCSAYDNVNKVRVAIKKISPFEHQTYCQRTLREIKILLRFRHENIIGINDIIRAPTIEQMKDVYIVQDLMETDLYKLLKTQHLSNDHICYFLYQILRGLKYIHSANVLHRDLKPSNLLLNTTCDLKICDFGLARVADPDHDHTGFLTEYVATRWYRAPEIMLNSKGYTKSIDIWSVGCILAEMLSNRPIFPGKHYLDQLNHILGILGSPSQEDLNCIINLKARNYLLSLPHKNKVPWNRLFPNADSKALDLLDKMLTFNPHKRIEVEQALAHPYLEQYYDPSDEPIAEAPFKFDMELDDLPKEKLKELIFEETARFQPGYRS

`C[C@@H](Nc1nc(Nc2ccc(F)c(Cl)c2)nc2c(C3=CCNCC3)cccc12)C1CC1`: the fold change (FC) in test [1] worked out at 1.98; in test [2] it was 0.58; in [3], 1.72; in test [4] it was 1.51; in [5], 1.29; in [6] it was 1.16. In addition, the fold change (FC) in test [7] amounted to 1.98; in test [8], 1.56; in test [9] it was 1.08; in test [10], 1.41; in test [11], 1.6; in test [12] it was 1.43.
On to `C[C@@H](Nc1nc(Nc2ccc(F)c(Cl)c2)nc2c(CCN)cccc12)C1CC1`, for which the fold change (FC) was 1.87 in test [1]; 0.44 in test [2]; 0.97 in test [3]; 1.66 in [4]; 1.82 in [5]; 1.18 in test [6]. The fold change (FC) in [7] was 1.59; in test [8], 1.61; in test [9] it was 1.64; in test [10], 1.22; in test [11], 1.58; in [12], 1.11.
As for `C[C@@H](Nc1nc(Nc2ccc(F)c(Cl)c2)nc2c(CN)cccc12)C1CC1`, the fold change (FC) amounted to 2.52 in test [1]; 0.59 in [2]; 0.98 in test [3]; 1.54 in [4]; 0.94 in [5]; 2.43 in [6]. Besides, the fold change (FC) in test [7] was found to be 1.83; in [8] it was 1.14; in [9], 1.39; in [10], 1.15; in test [11] it was 1.18; in test [12], 1.05.
For the compound `CC[C@H](Nc1nc(Nc2ccc(F)c(Cl)c2)nc2ccccc12)C1CC1`, the outcome in test [13] was inactive.
For the compound `CC[C@@H](Nc1nc(Nc2ccc(F)c(Cl)c2)nc2ccccc12)C1CCC1`, the outcome in [13] was inactive.
`C[C@@H](Nc1nc(Nc2ccc(F)c(Cl)c2)nc2ccccc12)C1CC1`: the fold change (FC) in test [1] is 1.61; in test [2], 4.01; in test [3], 0.53; in [4], 1.39; in test [5] it was 1.03; in test [6] it was 3.68. Moreover, the fold change (FC) in test [7] stood at 1.67; in test [8], 1.26; in test [9], 0.85; in test [10], 0.95; in test [11], 0.69; in test [12], 1.16. In addition, the inhibition result in test [14] and in test [15] was “inactive” throughout.
As to `Clc1cc(Cl)cc(Nc2nc(NCc3ccco3)c3ccccc3n2)c1`, in test [13], the result was inactive.
Same read-out and setting: under `C[C@@H](Nc1nc(Nc2ccc(F)c(Cl)c2)nc2ccccc12)C1CCC1` stands “inactive”; under `CC(C)C[C@@H](Nc1nc(Nc2ccc(F)c(Cl)c2)nc2ccccc12)C1CC1`, “inactive”.
